From PubChem BioAssay
A selection: hits, their analogues and other compounds. The true share with any hit is near 3.1%.
CHO parental Ca: ATP-evoked calcium signal inhibitors, parental CHO, primary screen, counter-screen for OX1R antagonist project, cell-based, fluorescence, Fluo-8 calcium dye. actives 0.63% (n = 330,000). parental CHO-K1, ATP-induced calcium, Fluo-8 fluorescence. inhibition, % at 5.6 µM;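 active = inhibition above that plate's mean sample inhibition plus 3 SD, cut at about 26% in these data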;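 also: 0% = ATP-challenged DMSO wells and 100% = DMSO wells without ATP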
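Material: Parental CHO cells | Reagent: ATP | Compound dosing: Single nominal dose of 5.6 µM per compound | Detection: Intracellular calcium via Fluo-8 no-wash fluorescent dye | Read-out: % inhibition of ATP-induced calcium mobilization | Benchmarks: Low control ATP plus DMSO, high control DMSO only | Replicates: Singlicate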
OX1R antag-1: antagonists of human orexin 1 receptor (OX1R) | Orexin/Hypocretin receptor type 1 (Homo sapiens), O43613 | OX1R-expressing cells, FRET antagonist read-out | inhibition, % at 6.6 µM | actives 1.8% (n = 330,000); in the data active = inhibition mostly above about 38%, no sharp cut-off; inactive = mostly below about 40%;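 also: 0% = agonist challenge alone and 100% = reference antagonist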
OX1R antag-2: OX1R (HCRTR1) antagonists, primary screen, fluorescence, CHO/OX1R cells, Fluo-8 calcium, orexin A. AID 434989, 2010. inhibition, % at 5 µM. actives 0.43% (n = 330,000). Fluo-8 calcium fluorescence. Orexin/Hypocretin receptor type 1 (Homo sapiens), O43613;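 active = inhibition above its plate's threshold, mean inhibition of all tested compounds on the plate plus 3 SD, cut at about 37% in these data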;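 also: 0% = orexin A challenge wells and 100% = SB-334867-A antagonist wells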
GalR3 antagonist: GalR3 antagonists in HEK293 cells, primary screen, cell-based, fluorescence readout; Galanin receptor type 3 (Homo sapiens), O60755; HEK293 GalR3-CNG cAMP membrane potential fluorescence; galR3 body fused to GalR1 C-terminus; inhibition, % at 3 µM; actives 0.44% (n = 360,000); AID 651719, 2012;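 active = inhibition above the screen-wide average plus 3 SD, cut at about 13% in these data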;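 also: forskolin and galanin both at EC90 stimulate the cells; cAMP rise reported by CNG channel membrane potential dye signal; 0% = forskolin plus galanin with DMSO and 100% = forskolin alone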
Target sequence (O60755 1-299 limits assumed): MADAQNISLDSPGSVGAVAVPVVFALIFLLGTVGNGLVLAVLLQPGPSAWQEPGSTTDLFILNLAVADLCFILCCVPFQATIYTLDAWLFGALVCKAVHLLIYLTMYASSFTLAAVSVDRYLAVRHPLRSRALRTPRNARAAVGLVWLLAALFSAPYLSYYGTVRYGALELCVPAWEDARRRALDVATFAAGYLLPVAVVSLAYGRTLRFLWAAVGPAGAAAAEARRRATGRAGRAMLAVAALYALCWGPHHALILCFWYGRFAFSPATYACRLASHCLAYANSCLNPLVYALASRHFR
GPR7 antag: GPR7 receptor antagonists, primary screen, cell-based, fluorescence, single concentration; GPR7-expressing cells, fluorescence antagonist assay; inhibition, % at 4.4 µM; Neuropeptides B/W receptor type 1 (Homo sapiens), P48145; actives 1.1% (n = 290,000); in the data active = inhibition above about 16%, passing the limit was not always enough;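 also: cells stimulated with the agonist NPW; 0% = agonist with vehicle and 100% = vehicle without agonist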
Target sequence (P48145 whole entry, looked up): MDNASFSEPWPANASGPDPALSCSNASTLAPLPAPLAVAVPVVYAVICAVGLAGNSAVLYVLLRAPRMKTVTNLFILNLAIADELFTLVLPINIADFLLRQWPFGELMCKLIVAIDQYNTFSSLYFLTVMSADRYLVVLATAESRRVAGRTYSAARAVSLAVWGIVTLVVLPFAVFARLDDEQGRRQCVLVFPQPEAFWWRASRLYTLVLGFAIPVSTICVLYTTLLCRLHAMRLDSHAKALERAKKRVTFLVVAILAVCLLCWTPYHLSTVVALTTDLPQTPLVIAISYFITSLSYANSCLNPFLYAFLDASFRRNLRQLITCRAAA
OX1R HTRF conf: OX1R (HCRTR1) antagonists, confirmation, cell-based, HTRF. shares compounds with OX1R antag-1. AID 492964, 2010. actives 49% (n = 1,800). OX1R-expressing cells, HTRF antagonist assay. inhibition, % at 6.6 µM; in the data active = inhibition above about 55%;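 also: CHO cells expressing OX1R stimulated with orexin A at about EC80; 0% = agonist challenge alone and 100% = reference antagonist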
CHO-K1 HTRF cnt: signal inhibition in parental CHO-K1 cells, counter-screen for OX1R antagonist project, cell-based, HTRF; shares compounds with OX1R antag-1; HTRF counterscreen; inhibition, % at 6.6 µM; actives 48% (n = 1,800); AID 493232, 2011; in the data active = inhibition above about 17%;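 also: 0% = agonist challenge with vehicle and 100% = vehicle alone without agonist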
Numbers without * were called inactive; . = no result shown.

SMILES	CHO parental Ca	OX1R antag-1	OX1R antag-2	GalR3 antagonist	GPR7 antag	OX1R HTRF conf	CHO-K1 HTRF cnt
O=C(CSc1cccc2cccc(Cl)c12)NC1=NCCS1	-5.8	111.9*	1.7	-0.4	3.0	35.3	8.6
Cc1cccc(OCc2nnc(SCC(=O)NC3CCCC3)n2C)c1	-2.9	9.8	-8.7	-8.2	-10.3	.	.
COc1ccc(N=NC2=C(O)CC(C)(C)CC2=O)cc1	-4.4	102.1*	-10.1	0.0	-0.9	32.8	27.8*
CN(C1CCS(=O)(=O)C1)S(=O)(=O)c1cccc2nsnc12 (centres undefined)	-11.6	90.4*	-18.2	-1.1	8.3	49.0	41.2*
O=C(Cc1cccs1)Nc1cccc(-c2nc3ccccc3o2)c1	-21.1	77.5*	6.8	-3.8	-14.4	74.2*	-0.1
COc1ccc(CCn2c(C)cc(C(=O)CSc3nc(N)cc(=O)[nH]3)c2C)cc1	15.3	20.3	5.7	-3.4	-14.7	.	.
c1ccc(Nc2ncnc3sc4c(c23)CCC4)cc1	-15.2	7.3	-21.0	0.9	-6.5	.	.
O=c1/c(=C/c2ccc([N+](=O)[O-])cc2)sc2n1CCCN=2	-3.3	169.1*	-9.5	-1.7	13.2	61.1*	84.2*
COc1ccc(OC)c(NC(=O)C2(C)CCN2C(=O)C2(c3ccccc3)CCCC2)c1 (centres undefined)	.	.	.	-4.7	.	.	.
O=C(C1CCCN(S(=O)(=O)c2ccccc2[N+](=O)[O-])C1)N1CCCC1 (centres undefined)	1.4	122.2*	22.2	-2.3	4.0	27.0	4.1
O=C(NCc1ccco1)C1CCCN(S(=O)(=O)c2cccc3nsnc23)C1 (centres undefined)	2.6	78.1*	-12.9	-0.1	-10.5	30.6	34.1*
Cc1cnnc2ccc3c(no[n+]3[O-])c12	-3.4	126.2*	-4.5	0.0	-9.6	43.4	53.9*
O=C1CC/C=C\C[C@@H](CC(=O)N(CCO)Cc2ccccc2)C(=O)N[C@H](Cc2c[nH]c3ccccc23)CO1	-25.5	36.4	12.6	-3.4	.	.	.
NS(=O)(=O)c1ccccc1NC(=S)Nc1ccccc1S(N)(=O)=O	3.1	16.9	-14.4	-7.1	-10.4	.	.
O=C(COc1ccc(Cl)cc1)Nc1ncccn1	0.6	12.8	11.3	-2.5	-3.7	.	.
CC1CCc2c(sc(NC(=O)c3ccc(N4C(=O)CCC4=O)cc3)c2C(N)=O)C1 (centres undefined)	-18.0	3.7	-6.2	-9.3	.	.	.
Cc1c(C(=O)c2ccc(Br)cc2)c(=O)n(C)c(=O)n1C	3.2	3.3	-14.1	4.4	-0.1	.	.
O=C(NNC(=O)c1cc(-c2ccccc2)nc2ccccc12)Nc1cccc(Cl)c1	-6.2	89.6*	-13.6	1.2	8.0	14.1	4.6
Brc1cccc(-c2nnc(SCc3nc4ccccc4[nH]3)o2)c1	-13.8	79.5*	-3.1	-2.7	-4.4	27.6	-0.2
N#Cc1ncc(-c2ccc3c(c2)OCCOCCOCCOCCO3)nc1C#N	-8.2	116.6*	-4.8	0.1	-0.8	54.7*	54.4*
NC(=O)c1ccc(SCC(=O)NC2CCCCC2)c([N+](=O)[O-])c1	-1.1	76.9*	-9.9	6.0	-10.0	28.9	35.1*
CCN1CCN(C(c2nnnn2Cc2ccc3c(c2)OCO3)C(C)C)CC1 (centres undefined)	-5.6	10.5	-19.4	-4.3	2.3	.	.
O=C(NCCc1ccccn1)c1c(-c2ccccc2)sc2ccccc12	-15.7	20.6	-4.8	-8.9	.	.	.
C=C(C)C(=O)Nc1cccc(C2=NOC3(C2)C[C@@H](C(N)=O)N(C(=O)c2cc([N+](=O)[O-])cc([N+](=O)[O-])c2C)C3)c1 (some centres undefined)	-14.7	23.2	-23.8	-3.6	.	.	.
Cc1nnc(N/N=C\c2ccc(-c3cccc(C(=O)O)c3)o2)n1N	0.9	115.1*	-0.8	-8.9	-2.5	48.1	33.4*
SMILES	CHO parental Ca	OX1R antag-1	OX1R antag-2	GalR3 antagonist	GPR7 antag	OX1R HTRF conf	CHO-K1 HTRF cnt
O=C1C(N2CCOCC2)=C(n2nnc3ccccc32)C(=O)c2ccccc21	-10.2	188.8*	-22.5	-5.2	-4.6	52.4	75.1*
Oc1ccccc1CNc1cccc2cccnc12	-10.1	120.3*	-19.9	-4.5	-12.9	29.1	10.7
O=C(CCNS(=O)(=O)c1cccc2nsnc12)NCc1ccco1	-0.5	122.1*	-40.7	-7.8	-6.2	35.0	39.5*
Cc1ccc2nc3c(cc(C(=O)NCCc4ccccc4)c(=N)n3CCCN3CCOCC3)c(=O)n2c1	4.8	114.9*	-12.8	-7.7	0.0	68.2*	68.7*
COc1ccc(-c2nc3c4ccccc4ccn3c2Cc2ccccc2)cc1OC	.	.	.	-7.2	.	.	.
N#Cc1ncc(-c2ccc3c(c2)OCCOCCOCCOCCOCCO3)nc1C#N	-10.6	108.6*	-12.4	-9.0	-3.0	31.9	3.8
c1ccc(C2=Nc3cccnc3C(c3ccccc3)=NN2)cc1	-24.4	9.1	-34.4	1.7	-1.5	.	.
Cc1ccc(CNC(=O)c2ccc([N+](=O)[O-])o2)cc1	0.5	78.3*	-20.2	2.8	14.9	22.9	33.4*
Cc1ccc2c(c1)-c1nc3ccccc3cc1C2=NC1CCCCC1	-7.1	52.3	-2.2	-5.4	-5.4	.	.
Cc1[nH]nc(-c2ccc(O)cc2O)c1-c1ccc(Cl)cc1	12.7	-1.8	12.5	-6.7	1.1	.	.
C=CCC(NC(=O)N(C)C)(C(=O)OC)C(C)O (centres undefined)	.	.	.	-4.8	.	.	.
NNC(=O)c1ccc(COc2ccc3ccccc3c2)o1	-14.7	5.3	-33.2	-4.1	-1.7	.	.
Cc1ccc(-c2nc3ccccc3o2)cc1NC(=O)Cc1cccs1	1.8	-0.3	1.6	-0.2	-1.1	.	.
CC1=C(C)C(=O)N(CCC(=O)O)C1=O	-2.7	17.6	-3.0	-7.2	0.8	.	.
NC(=O)c1ccsc1NC(=O)c1ccc2c(c1)CCCC2	-3.8	78.5*	-11.4	0.2	-6.2	66.5*	1.6
Brc1ccc(-c2nc(-c3ccncc3)no2)cc1	-5.9	-2.4	0.5	3.0	-8.3	.	.
Cc1nc2ccc([N+](=O)[O-])cc2nc1C	-3.6	111.5*	3.7	-3.8	2.2	68.5*	80.6*
CC(=O)Nc1ccc(NC(=O)C2CCCN2S(=O)(=O)c2cccc3nsnc23)cc1 (centres undefined)	5.4	79.5*	-11.6	-1.4	-12.4	62.5*	35.9*
Cn1ccc2c(/C=C/c3ccc(F)cc3)cc3c(c21)C1CCC3C1 (centres undefined)	.	.	.	-5.5	.	.	.
